Laboratory results from ChEMBL document CHEMBL1240409, “Design, synthesis and evaluation of (E)-alpha-benzylthio chalcones as novel inhibitors of BCR-ABL kinase” (Bioorg Med Chem, 2010).
The source made the active and inactive calls. No cut-off for these calls is given here.

How the values were obtained:
K562 = assay: Growth inhibition of human K562 cells expressing p210Bcr/Abl after 96 hrs by trypan blue exclusion assay; type: functional, cell-based; conditions: K562, 96 h
In short: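 K562 cells were kept in RPMI with 10% FBS and penicillin–streptomycin at 37 °C under 5% CO2. Cells were seeded at 1 × 10^5 cells/mL with a range of compound concentrations, using DMSO as the negative control. After 96 h, viability was counted by Trypan blue exclusion and expressed as percent of DMSO control to derive GI50.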

DU-145 = assay: Growth inhibition of human DU145 cells after 96 hrs by trypan blue exclusion assay; type: functional; conditions: DU-145, 96 h
Bcr/Abl fusion protein = Bcr/Abl fusion protein (Homo sapiens, UniProt P00519); assay: Inhibition of BCR/ABL p210 autophosphorylation in human K562 cells after 2 hrs by Western blot analysis; type: cell-based
[1] = Aqueous solubility of the compound; type: physicochemical; conditions: buffer
[2] = target: Bcr/Abl fusion protein (Homo sapiens) (UniProt P00519+P11274); assay: Inhibition of BCR/ABL p210 autophosphorylation in human K562 cells at 0.2 to 10 uM after 2 hrs by Western blot analysis; type: cell-based
In short: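 Exponentially growing K562 cells were treated for 2 h with rising compound concentrations, diluted from 10 mM DMSO stocks via 1000× DMSO working stocks, or with DMSO vehicle. Lysates were run on 10% SDS–PAGE. Blots were probed sequentially for phospho-BCR-ABL and total BCR-ABL, detected with infrared-dye secondaries, and quantified by densitometry. The phospho signal was normalized to total, with % inhibition relative to vehicle.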

[3] = Aqueous solubility of the compound

Sequence of Bcr/Abl fusion protein (P00519 whole entry, the tested form may be a part): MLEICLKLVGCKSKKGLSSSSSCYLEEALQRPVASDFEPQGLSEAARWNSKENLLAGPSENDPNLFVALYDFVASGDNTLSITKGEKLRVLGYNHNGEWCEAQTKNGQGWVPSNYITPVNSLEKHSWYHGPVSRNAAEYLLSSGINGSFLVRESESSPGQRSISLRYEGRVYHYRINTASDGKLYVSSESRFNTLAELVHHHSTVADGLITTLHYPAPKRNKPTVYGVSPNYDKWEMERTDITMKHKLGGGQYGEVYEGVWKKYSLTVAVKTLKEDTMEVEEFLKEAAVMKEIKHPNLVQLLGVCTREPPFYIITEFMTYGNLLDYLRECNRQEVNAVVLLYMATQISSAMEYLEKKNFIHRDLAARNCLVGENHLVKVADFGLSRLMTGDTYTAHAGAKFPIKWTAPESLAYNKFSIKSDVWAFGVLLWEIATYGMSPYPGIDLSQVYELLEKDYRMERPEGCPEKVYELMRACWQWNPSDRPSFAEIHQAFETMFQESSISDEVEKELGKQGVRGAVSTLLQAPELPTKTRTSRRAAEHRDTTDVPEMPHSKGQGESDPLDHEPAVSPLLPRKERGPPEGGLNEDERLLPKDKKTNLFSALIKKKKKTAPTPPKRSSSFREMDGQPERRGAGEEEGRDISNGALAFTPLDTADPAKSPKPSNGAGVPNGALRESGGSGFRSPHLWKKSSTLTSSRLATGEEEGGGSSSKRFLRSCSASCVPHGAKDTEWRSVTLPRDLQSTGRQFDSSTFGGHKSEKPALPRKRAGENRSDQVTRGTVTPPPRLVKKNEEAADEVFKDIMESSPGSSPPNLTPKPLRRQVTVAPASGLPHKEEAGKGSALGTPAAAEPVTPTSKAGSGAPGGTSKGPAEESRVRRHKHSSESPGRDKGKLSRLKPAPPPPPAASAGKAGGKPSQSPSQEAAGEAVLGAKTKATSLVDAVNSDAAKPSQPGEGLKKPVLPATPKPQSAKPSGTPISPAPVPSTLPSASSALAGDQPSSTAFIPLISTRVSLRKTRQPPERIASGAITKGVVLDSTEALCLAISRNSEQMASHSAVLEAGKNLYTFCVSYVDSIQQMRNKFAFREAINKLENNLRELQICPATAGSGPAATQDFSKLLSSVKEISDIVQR
Sequence of Bcr/Abl fusion protein (P11274 whole entry, further chain, the tested form may be a part): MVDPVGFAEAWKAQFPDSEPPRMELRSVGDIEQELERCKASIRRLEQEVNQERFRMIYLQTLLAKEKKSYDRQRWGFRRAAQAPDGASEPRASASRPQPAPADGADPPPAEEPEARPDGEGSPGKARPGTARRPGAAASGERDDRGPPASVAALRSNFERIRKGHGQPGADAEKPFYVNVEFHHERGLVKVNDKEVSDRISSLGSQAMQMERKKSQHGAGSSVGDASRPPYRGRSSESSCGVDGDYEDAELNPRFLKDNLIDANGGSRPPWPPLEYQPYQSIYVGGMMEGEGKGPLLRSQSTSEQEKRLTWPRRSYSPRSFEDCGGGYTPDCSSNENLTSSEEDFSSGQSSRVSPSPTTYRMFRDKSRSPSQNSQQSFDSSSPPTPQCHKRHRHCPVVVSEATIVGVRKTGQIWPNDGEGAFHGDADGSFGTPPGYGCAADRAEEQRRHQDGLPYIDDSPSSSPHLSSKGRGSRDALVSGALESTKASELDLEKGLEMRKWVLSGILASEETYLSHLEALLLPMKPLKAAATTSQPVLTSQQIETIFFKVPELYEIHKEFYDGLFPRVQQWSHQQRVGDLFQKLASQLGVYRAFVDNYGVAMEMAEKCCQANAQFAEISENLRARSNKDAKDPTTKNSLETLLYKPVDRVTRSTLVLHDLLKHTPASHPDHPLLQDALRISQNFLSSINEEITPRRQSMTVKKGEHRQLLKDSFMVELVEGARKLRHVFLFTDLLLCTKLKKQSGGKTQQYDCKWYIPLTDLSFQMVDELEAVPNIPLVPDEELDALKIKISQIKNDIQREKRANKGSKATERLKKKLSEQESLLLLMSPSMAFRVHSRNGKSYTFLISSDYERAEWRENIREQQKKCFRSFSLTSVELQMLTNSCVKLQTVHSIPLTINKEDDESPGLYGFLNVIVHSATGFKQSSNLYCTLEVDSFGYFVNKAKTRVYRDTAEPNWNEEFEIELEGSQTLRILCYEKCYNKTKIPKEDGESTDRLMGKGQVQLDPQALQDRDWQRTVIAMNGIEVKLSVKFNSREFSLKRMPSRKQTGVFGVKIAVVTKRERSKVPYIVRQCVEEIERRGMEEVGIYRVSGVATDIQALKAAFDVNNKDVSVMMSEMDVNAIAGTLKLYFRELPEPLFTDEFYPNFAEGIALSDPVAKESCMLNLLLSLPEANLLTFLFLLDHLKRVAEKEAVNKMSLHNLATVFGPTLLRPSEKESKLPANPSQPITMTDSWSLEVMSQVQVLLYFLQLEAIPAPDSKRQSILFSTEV
Sequence of Bcr/Abl fusion protein (Homo sapiens) (P00519 whole entry, looked up, the tested form may be a part): as the sequence (P00519 whole entry, the tested form may be a part) above
Sequence of Bcr/Abl fusion protein (Homo sapiens) (P11274 whole entry, looked up, the tested form may be a part): as the sequence (P11274 whole entry, further chain, the tested form may be a part) above

Structure (SMILES)	GI50 (K562)	IC50 (K562)	GI50 (DU-145)	IC50 (Bcr/Abl fusion protein)	solubility [1]	inhibition [2]	solubility [3]
O=C(O)c1ccc(C(=O)/C(=C\c2ccc(F)c([N+](=O)[O-])c2)SCc2ccc(Cl)cc2)cc1	10000 nM	500 nM	50000 nM	2500 nM	< 1000 µg/mL		
O=C(O)c1ccc(C(=O)/C(=C\c2ccc(F)cc2[N+](=O)[O-])SCc2ccc(Br)cc2)cc1		20000 nM		> 20000 nM	< 1000 µg/mL		
O=C(O)c1ccc(C(=O)/C(=C\c2ccc(F)c([N+](=O)[O-])c2)SCc2ccc(F)cc2)cc1	< 1000 nM	400 nM	1000 nM	2500 nM	< 1000 µg/mL		
O=C(O)c1ccc(C(=O)/C(=C\c2ccc(Cl)c([N+](=O)[O-])c2)SCc2ccc(Cl)cc2Cl)cc1	< 1000 nM	600 nM	1000 nM	2500 nM	< 1000 µg/mL		
O=C(/C(=C\c1ccc(F)c([N+](=O)[O-])c1)SCc1ccc(F)cc1)c1ccc(F)cc1	< 1000 nM	600 nM	1000 nM	2500 nM	< 1000 µg/mL		
COC(=O)c1ccc(C(=O)/C(=C\c2ccc(F)c([N+](=O)[O-])c2)SCc2ccc(Br)cc2)cc1		300 nM		750 nM	< 1000 µg/mL	Active	
COc1cc(/C=C(/SCc2ccc(Br)cc2)C(=O)c2ccc(C(=O)O)cc2)ccc1F	1000 nM	20000 nM	1000 nM	> 20000 nM	< 1000 µg/mL		
O=C(/C(=C\c1ccc(F)c([N+](=O)[O-])c1)SCc1ccc(Br)cc1)c1ccc(C(=O)N2CCN(CCO)CC2)cc1	< 250 nM	500 nM	750 nM	500 nM	> 10000 µg/mL	Active	> 10000 µg/mL
O=C(O)c1ccc(C(=O)/C(=C\c2ccc(F)c([N+](=O)[O-])c2)Sc2ccc(Br)cc2)cc1		1500 nM		20000 nM	< 1000 µg/mL		
CCN(CC)CCNC(=O)c1ccc(C(=O)/C(=C\c2ccc(F)c([N+](=O)[O-])c2)SCc2ccc(Br)cc2)cc1		500 nM		500 nM	> 10000 µg/mL		> 10000 µg/mL
O=C(O)c1ccc(C(=O)/C(=C\c2ccc([N+](=O)[O-])c(F)c2)SCc2ccc(Br)cc2)cc1		5000 nM		> 20000 nM	< 1000 µg/mL		
O=C(O)c1ccc(C(=O)/C(=C\c2ccc(O)c(Br)c2)SCc2ccc(Br)cc2)cc1	25000 nM	35000 nM	25000 nM	> 20000 nM	< 1000 µg/mL		
O=C(/C(=C\c1ccc(F)c([N+](=O)[O-])c1)SCc1ccc(F)cc1)c1ccc(C(=O)N2CCN(CCO)CC2)cc1		500 nM		500 nM	> 10000 µg/mL	Active	> 10000 µg/mL
O=C(O)c1ccc(C(=O)/C(=C\c2ccc(Br)c([N+](=O)[O-])c2)SCc2ccc(F)cc2)cc1	< 1000 nM	400 nM	1000 nM	15000 nM	< 1000 µg/mL		
O=C(O)c1ccc(C(=O)/C(=C\c2ccc(Br)c([N+](=O)[O-])c2)SCc2ccc(Br)cc2)cc1	< 1000 nM	900 nM	1000 nM	10000 nM	< 1000 µg/mL		
O=C(O)c1ccc(C(=O)/C(=C\c2ccc(Cl)c([N+](=O)[O-])c2)SCc2ccc(F)cc2)cc1	< 1000 nM	500 nM	1000 nM	2500 nM	< 1000 µg/mL		
O=C(O)c1ccc(C(=O)/C(=C\c2ccc(O)c([N+](=O)[O-])c2)SCc2ccc(Br)cc2)cc1	50000 nM	75000 nM	50000 nM	> 20000 nM	< 1000 µg/mL		

Structure (SMILES)	GI50 (K562)	IC50 (K562)	GI50 (DU-145)	IC50 (Bcr/Abl fusion protein)	solubility [1]	inhibition [2]	solubility [3]
O=C(O)c1ccc(C(=O)/C(=C\c2ccc(F)c([N+](=O)[O-])c2)SCc2ccc(Cl)cc2Cl)cc1	< 1000 nM	400 nM	1000 nM	2500 nM	< 1000 µg/mL		
O=C(O)c1ccc(C(=O)/C(=C\c2ccc([N+](=O)[O-])cc2F)SCc2ccc(Br)cc2)cc1		7500 nM		> 20000 nM	< 1000 µg/mL		
O=C(O)c1ccc(C(=O)/C(=C\c2ccc(Cl)c([N+](=O)[O-])c2)SCc2ccccc2F)cc1	< 1000 nM	800 nM	1000 nM	10000 nM	< 1000 µg/mL		
O=C(O)c1ccc(C(=O)/C(=C\c2ccc(Cl)c([N+](=O)[O-])c2)SCc2ccc(Br)cc2)cc1	1000 nM	700 nM	500 nM	10000 nM	< 1000 µg/mL		
O=C(O)c1ccc(C(=O)/C(=C\c2ccc(Br)c([N+](=O)[O-])c2)SCc2ccc(Cl)cc2Cl)cc1	< 1000 nM	600 nM	1000 nM	2500 nM	< 1000 µg/mL		
O=C(O)c1ccc(C(=O)/C(=C\c2ccc(Cl)c([N+](=O)[O-])c2)S(=O)(=O)Cc2ccc(Br)cc2)cc1	25000 nM	25000 nM	25000 nM	> 20000 nM	< 1000 µg/mL		
O=C(O)c1ccc(C(=O)/C(=C\c2ccc(F)c([N+](=O)[O-])c2)SCc2ccccc2Cl)cc1	1000 nM	500 nM	1000 nM	10000 nM	< 1000 µg/mL		
O=C(O)c1ccc(C(=O)/C(=C\c2ccc(F)c([N+](=O)[O-])c2)SCc2ccc(C(F)(F)F)cc2)cc1	< 1000 nM	400 nM	1000 nM	200 nM	< 1000 µg/mL	Active	
O=C(O)c1ccc(C(=O)/C(=C\c2ccc(F)c([N+](=O)[O-])c2)S(=O)(=O)Cc2ccc(Br)cc2)cc1		5000 nM		> 20000 nM	< 1000 µg/mL		
O=C(O)c1ccc(C(=O)/C(=C\c2ccc(Br)c([N+](=O)[O-])c2)SCc2ccc(Cl)cc2)cc1	< 1000 nM	600 nM	< 1000 nM	2500 nM	< 1000 µg/mL		
O=C(O)c1ccc(C(=O)/C(=C\c2cc([N+](=O)[O-])ccc2F)SCc2ccc(Br)cc2)cc1		7500 nM		> 20000 nM	< 1000 µg/mL		
Cc1ccc(CS/C(=C/c2ccc(F)c([N+](=O)[O-])c2)C(=O)c2ccc(C(=O)O)cc2)cc1	< 1000 nM	300 nM	1000 nM	2500 nM	< 1000 µg/mL		
O=C(O)c1ccc(C(=O)/C(=C\c2ccc(Cl)c([N+](=O)[O-])c2)SCc2ccc(Cl)cc2)cc1	< 1000 nM	500 nM	1000 nM	10000 nM	< 1000 µg/mL		
O=C(O)c1ccc(C(=O)/C(=C\c2ccc(F)c([N+](=O)[O-])c2)SCc2ccccc2)cc1		300 nM		2500 nM	< 1000 µg/mL		
O=C(O)c1ccc(C(=O)/C(=C\c2ccc(F)c([N+](=O)[O-])c2)[S+]([O-])Cc2ccc(Br)cc2)cc1 (centres undefined)		75000 nM		> 20000 nM	< 1000 µg/mL		
O=C(/C(=C/c1ccc(Cl)cc1)Cc1ccc(Cl)c(Cl)c1)c1ccc(Cl)cc1Cl	1000 nM		1000 nM				
COc1ccc(S/C(=C/c2ccc(Br)cc2)C(=O)c2ccc(Br)cc2)cc1	6000 nM		20000 nM				
